Source: ChEMBL document CHEMBL1145048, “Functionalized glycomers as growth inhibitors and inducers of apoptosis in human glioblastoma cells” (J Med Chem, 2003)

Assays:
[1] = Efficacy index was evaluated as ratio of apoptosis index to MTT reduction for human glioblastoma LN18 cells at 22.5 uM concentration; assay type: functional, cell-based
Outline: (§1)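 Cells grown 24 h with FCS, then deprived of FCS for 10 h, then exposed to glycomers for 12 h. In adherent cells, MTT reduction (540 nm), [3H]-thymidine incorporation (cpm) and nucleosome-fragment apoptosis index (treated vs control) were measured. Efficacy index = ratio of thymidine incorporation or apoptosis index to MTT reduction.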

[2] = Glycomer activity determined as growth inhibition of human glioblastoma LNZ308 cells; assay type: functional, cell-based; conditions: Homo sapiens, LNZ308
Outline: (§2)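 Cells grown 24 h with FCS, then 24 h without FCS, then exposed to glycomers at increasing concentrations in serum-free medium for 24 h. MTT at 0.2 mg/mL was added for the last 2 h, formazan was dissolved in 0.1 N HCl/2-propanol and read at 540 nm. Growth inhibition = treated/control MTT reduction. IC50 is the concentration giving 50% inhibition from dose–response curves. Triplicate, mean ± SD.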

[3] = Efficacy index was evaluated as ratio of apoptosis index to MTT reduction for human glioblastoma LNZ308 cells at 0 uM concentration; assay type: functional, cell-based; outline: as §1
[4] = Efficacy index was evaluated as ratio of inhibition of DNA synthesis (3HT incorporation) to inhibition of growth(MTT) for human glioblastoma LNZ308 cells at 22.5 uM concentration; assay type: functional, cell-based; outline: as §1
[5] = Glycomer activity determined as growth inhibition of human glioblastoma LN18 cells; assay type: functional, cell-based; outline: as §2
[6] = Efficacy index was evaluated as ratio of inhibition of DNA synthesis (3HT incorporation) to inhibition of growth(MTT) for human glioblastoma LN18 cells at 22.5 uM concentration; assay type: functional, cell-based; outline: as §1
[7] = Efficacy index was evaluated as ratio of inhibition of DNA synthesis (3HT incorporation) to inhibition of growth(MTT) for human glioblastoma LNZ308 cells at 11.3 uM concentration; assay type: functional, cell-based; outline: as §1
[8] = Efficacy index was evaluated as ratio of apoptosis index to MTT reduction for human glioblastoma LNZ308 cells at 4.5 uM concentration; assay type: functional, cell-based; outline: as §1
[9] = Apoptosis index was determined against human glioblastoma LNZ308 cells at 16 uM and total exposure time of 10 hours; assay type: functional
Outline: (§3)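 Cells seeded to half confluence in DMEM-10% FCS for 24 h, then held 24 h without FCS before glycomer addition in serum-free medium. At the end of the incubation, histone-associated DNA fragments (mono- and oligonucleosomes) in still-adherent cells were measured by photometric ELISA (absorbance 405 nm). Apoptosis index = absorbance of treated / untreated wells, untreated set at 1.00. Done in triplicate.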

[10] = Apoptosis index was determined against human glioblastoma LN18 cells at 16 uM after total exposure of 10 hours; assay type: functional; outline: as §3
[11] = Efficacy index was evaluated as ratio of inhibition of DNA synthesis (3HT incorporation) to inhibition of growth(MTT) for human glioblastoma LNZ308 cells at 0 uM concentration; assay type: functional, cell-based; outline: as §1
[12] = Efficacy index was evaluated as ratio of apoptosis index to MTT reduction for human glioblastoma LN18 cells at 4.5 uM concentration; assay type: functional, cell-based; outline: as §1
[13] = Efficacy index was evaluated as ratio of apoptosis index to MTT reduction for human glioblastoma LNZ308 cells at 22.5 uM concentration; assay type: functional, cell-based; outline: as §1
[14] = Efficacy index was evaluated as ratio of inhibition of DNA synthesis (3HT incorporation) to inhibition of growth(MTT) for human glioblastoma LN18 cells at 4.5 uM concentration; assay type: functional, cell-based; outline: as §1
[15] = Efficacy index was evaluated as ratio of apoptosis index to MTT reduction for human glioblastoma LN18 cells at 11.3 uM concentration; assay type: functional, cell-based; outline: as §1
[16] = Efficacy index was evaluated as ratio of inhibition of DNA synthesis (3HT incorporation) to inhibition of growth(MTT) for human glioblastoma LNZ308 cells at 4.5 uM concentration; assay type: functional, cell-based; outline: as §1
[17] = Efficacy index was evaluated as ratio of apoptosis index to MTT reduction for human glioblastoma LN18 cells at 0 uM concentration; assay type: functional, cell-based; outline: as §1
[18] = Efficacy index was evaluated as ratio of inhibition of DNA synthesis (3HT incorporation) to inhibition of growth(MTT) for human glioblastoma LN18 cells at 11.3 uM concentration; assay type: functional, cell-based; outline: as §1
[19] = Efficacy index was evaluated as ratio of inhibition of DNA synthesis (3HT incorporation) to inhibition of growth(MTT) for human glioblastoma LN18 cells at 0 uM concentration; assay type: functional, cell-based; outline: as §1
[20] = Efficacy index was evaluated as ratio of apoptosis index to MTT reduction for human glioblastoma LNZ308 cells at 11.3 uM concentration; assay type: functional, cell-based; outline: as §1
[21] = Apoptosis index was determined against human glioblastoma LNZ308 cells at concentration of 25 uM after otal exposure time of 24 hours; assay type: functional, cell-based; outline: as §3
[22] = Apoptosis index was determined against human glioblastoma LN18 cells at concentration of 25 uM after total exposure time of 24 hours; assay type: functional, cell-based; outline: as §3
[23] = Apoptosis index was determined against human glioblastoma LNZ308 cells at concentration of 11 uM after total exposure time of 15 hours; assay type: functional, cell-based; outline: as §3
[24] = Apoptosis index was determined against human glioblastoma LN18 cells at concentration of 11 uM after total exposure time of 15 hours; assay type: functional, cell-based; outline: as §3

C=CCO[C@H]1[C@H](O)[C@H](COS(=O)(=O)c2cccc(C(F)(F)F)c2)O[C@@H](Oc2ccc(I)cc2)[C@H]1OC(=O)CC gave an Efficacy index [1] of 9.6, an IC50 [2] of 11.5 µM and an Efficacy index [3] of 0.95. For the same molecule, the Efficacy index [4] was 0.24, the IC50 ([5]; Homo sapiens, LN-18) was 7 µM and the Efficacy index [6] was 0.3. It also gave an Efficacy index [7] of 1.23, an Efficacy index [8] of 0.99 and an Apoptosis index [9] of 8.97. It also gave an Apoptosis index [10] of 3.82, an Efficacy index [11] of 9.79 and an Efficacy index [12] of 1.19. For the same molecule, the Efficacy index [13] was 5.09, the Efficacy index [14] was 4.87 and the Efficacy index [15] was 3.51. The Efficacy index [16] was 5, the Efficacy index [17] was 0.93 and the Efficacy index [18] was 0.23. It also gave an Efficacy index [19] of 16.2 and an Efficacy index [20] of 2.03.
In the case of C=CCO[C@H]1[C@H](O)[C@H](COS(=O)(=O)c2cccc(C(F)(F)F)c2)O[C@@H](Oc2ccc(I)cc2)[C@H]1OC(=O)CCC (stereo in doubt; 16a), the IC50 [2] is reported as 29 µM and the IC50 ([5]; Homo sapiens, LN-18) is reported as 40 µM.
With C=CCO[C@@H]1[C@H](O)[C@H](Oc2ccc(I)cc2)O[C@@H](COS(=O)(=O)c2cccc(C(F)(F)F)c2)[C@H]1O the IC50 [2] was 19 µM and the IC50 ([5]; Homo sapiens, LN-18) was 21 µM.
Molecule C=CCOC1C(O)C(CNS(=O)(=O)c2cccc(C(F)(F)F)c2)OC(Oc2ccc(I)cc2)C1O (stereo not given) has an IC50 [2] of 27 µM and an IC50 ([5]; Homo sapiens, LN-18) of 16 µM.
Molecule C=CCO[C@H]1[C@@H](O)[C@H](COS(=O)(=O)c2cccc(C(F)(F)F)c2)O[C@@H](Oc2ccc(I)cc2)[C@H]1OC(=O)C(C)C has an IC50 [2] of 18 µM and an IC50 ([5]; Homo sapiens, LN-18) of 18.5 µM.
C=CCO[C@H]1[C@H](O)[C@H](COS(=O)(=O)c2cccc(C(F)(F)F)c2)O[C@@H](Oc2ccc(I)cc2)[C@H]1OC(=O)CCC (stereo in doubt; 8c) gave an Apoptosis index [21] of 0.41 and an Apoptosis index [22] of 0.44.
CO[C@@H]1[C@H](O)[C@H](Oc2ccc(I)cc2)O[C@@H](COS(=O)(=O)c2cccc(C(F)(F)F)c2)[C@H]1O showed an IC50 [2] greater than 50 µM and an IC50 ([5]; Homo sapiens, LN-18) greater than 50 µM.
With C=CCOC1C(O)C(CNS(=O)(=O)c2cccc(C(F)(F)F)c2)OC(Oc2ccc(I)cc2)C1OC(=O)CC (stereo not given) the Efficacy index [1] was 8.43, the Efficacy index [3] was 0.95 and the Efficacy index [4] was 0.35. It also gave an Efficacy index [6] of 0.47, an Efficacy index [7] of 0.64 and an Apoptosis index [23] of 1.45. The Efficacy index [8] was 0.72, the Efficacy index [12] was 0.88 and the Efficacy index [13] was 6.18. The Efficacy index [14] was 3.11, the Efficacy index [15] was 1.63 and the Apoptosis index [24] was 0.98. The Efficacy index [17] was 0.93, the Efficacy index [18] was 0.07 and the Efficacy index [19] was 16.2. It also gave an Efficacy index [20] of 1.81.
Molecule C=CCO[C@H]1[C@H](O)[C@H](COCc2ccccc2)O[C@@H](Oc2ccc(Br)cc2)[C@H]1OC(=O)CCC has an IC50 [2] greater than 50 µM and an IC50 ([5]; Homo sapiens, LN-18) greater than 50 µM.
Work on CCCC(=O)O[C@@H]1[C@H](Oc2ccc(I)cc2)O[C@@H](COCc2ccccc2)[C@@H](O)[C@@H]1OCCO yielded an IC50 [2] greater than 50 µM and an IC50 ([5]; Homo sapiens, LN-18) greater than 50 µM.
C=CCO[C@H]1[C@H](O)[C@H](COS(=O)(=O)c2cccc(C(F)(F)F)c2)O[C@@H](Oc2ccc(I)cc2)[C@H]1OC(C)=O gave an IC50 [2] of 13 µM and an IC50 ([5]; Homo sapiens, LN-18) of 12.5 µM.
CCCO[C@@H]1[C@H](O)[C@H](Oc2ccccc2)O[C@@H](COCc2ccccc2)[C@H]1O showed an IC50 [2] greater than 50 µM, an IC50 ([5]; Homo sapiens, LN-18) greater than 50 µM and an Apoptosis index [22] of 1.29.
With C=CCOC1C(O)C(CNS(=O)(=O)c2cccc(C(F)(F)F)c2)OC(Oc2ccc(I)cc2)C1OC(=O)CCC (stereo in doubt; 10b) the IC50 [2] was 17.5 µM and the IC50 ([5]; ln18) was 6.5 µM.
Work on C=CCO[C@H]1[C@H](O)[C@H](COCc2ccccc2)O[C@@H](Oc2ccc(OC)cc2)[C@H]1OC(C)=O yielded an IC50 [2] greater than 50 µM and an IC50 ([5]; Homo sapiens, LN-18) greater than 50 µM.
In the case of C=CCO[C@H]1[C@H](O)[C@H](COCc2ccccc2)O[C@@H](Oc2ccc(I)cc2)[C@H]1OC(=O)CC, the Efficacy index [1] is reported as 8.3, the IC50 [2] is reported as 17.5 µM and the Efficacy index [3] is reported as 0.95. The Efficacy index [4] was 0.34, the IC50 ([5]; Homo sapiens, LN-18) was 11.5 µM and the Efficacy index [6] was 0.58. It also gave an Efficacy index [7] of 2.04, an Apoptosis index [23] of 0.91 and an Efficacy index [8] of 0.62. It also gave an Efficacy index [11] of 9.79, an Efficacy index [12] of 1.92 and an Efficacy index [13] of 2.32. It also gave an Efficacy index [14] of 6.23, an Efficacy index [15] of 4.85 and an Apoptosis index [24] of 3.67. The Efficacy index [17] was 0.93, the Efficacy index [18] was 0.09 and the Efficacy index [19] was 16.2. For the same molecule, the Efficacy index [20] was 0.7.
